ChEMBL document CHEMBL2385051, “Facile synthesis of new imidazo[1,2-a]pyridines carrying 1,2,3-triazoles via click chemistry and their antiepileptic studies” (Bioorg Med Chem Lett, 2013)
Active and inactive are the calls of the source. The rule behind the calls is not given here.

Tests used:
[1] = Neurotoxicity in ip dosed NMRI mouse assessed as dose required to cause minimal motor impairment after 0.5 hrs by rotarod test; format: toxicity, organism-based; details: in vivo, read-out: MTC50
How it was run: (§1)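 Rotarod motor-impairment test in mice given 20, 40 and 100 mg/kg doses, read 0.5 and 4 h after administration. The value recorded is the minimal dose producing toxicity in more than 50% of mice.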

Mus musculus [2] = experiment: Anticonvulsant activity in NMRI mouse assessed as protection against subcutaneous pentylene tetrazole-induced seizure at 20 to 100 mg/kg, ip after 0.5 hrs; format: functional, organism-based
How it was run: (§2)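 Mice received 20, 40 and 100 mg/kg test doses. Seizures were induced by electrical shock (MES) or PTZ injection (scPTZ) at 0.5 and 4 h after dosing. The value recorded is the minimal dose protecting more than 50% of mice against seizure.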

[3] = Neurotoxicity in ip dosed NMRI mouse assessed as dose required to cause minimal motor impairment after 4 hrs by rotarod test; format: toxicity, organism-based; details: in vivo, read-out: MTC50; how it was run: as §1
Mus musculus [4] = experiment: Anticonvulsant activity in ip dosed NMRI mouse assessed as dose required to cause protection against subcutaneous pentylene tetrazole-induced seizure after 4 hrs; format: functional; details: read-out: MED; how it was run: as §2
Mus musculus [5] = experiment: Anticonvulsant activity in NMRI mouse assessed as protection against maximal electroshock-induced seizures at 20 to 100 mg/kg, ip after 0.5 hrs; format: functional, organism-based; how it was run: as §2
Mus musculus [6] = experiment: Anticonvulsant activity in NMRI mouse assessed as protection against maximal electroshock-induced seizures at 20 to 100 mg/kg, ip after 4 hrs; format: functional, organism-based; how it was run: as §2
Mus musculus [7] = experiment: Anticonvulsant activity in ip dosed NMRI mouse assessed as dose required to cause protection against maximal electroshock-induced seizures after 0.5 hrs; format: functional; details: read-out: MED; how it was run: as §2
Mus musculus [8] = experiment: Anticonvulsant activity in ip dosed NMRI mouse assessed as dose required to cause protection against subcutaneous pentylene tetrazole-induced seizure after 0.5 hrs; format: functional; details: read-out: MED; how it was run: as §2
Mus musculus [9] = experiment: Neurotoxicity in NMRI mouse assessed as minimal motor impairment at 20 to 100 mg/kg, ip after 0.5 hrs by rotarod test; format: toxicity, organism-based; design: dose 20-100 mg/kg, route intraperitoneal; details: in vivo; how it was run: as §1
Mus musculus [10] = experiment: Anticonvulsant activity in ip dosed NMRI mouse assessed as dose required to cause protection against maximal electroshock-induced seizures after 4 hrs; format: functional; details: read-out: MED; how it was run: as §2
Mus musculus [11] = experiment: Neurotoxicity in NMRI mouse assessed as minimal motor impairment at 20 to 100 mg/kg, ip after 4 hrs by rotarod test; format: toxicity, organism-based; design: dose 20-100 mg/kg, route intraperitoneal; details: in vivo; how it was run: as §1

| Structure (SMILES) | TD50 at 0.5 h [1] [mg/kg] | Activity (Mus musculus [2]) | TD50 at 4 h [3] [mg/kg] | minimal effective dose (Mus musculus [4]) [mg/kg] | Activity (Mus musculus [5]) | Activity (Mus musculus [6]) | minimal effective dose (Mus musculus [7]) [mg/kg] | minimal effective dose (Mus musculus [8]) [mg/kg] | Activity (Mus musculus [9]) | minimal effective dose (Mus musculus [10]) [mg/kg] | Activity (Mus musculus [11]) |
| --- | --- | --- | --- | --- | --- | --- | --- | --- | --- | --- | --- |
| Cc1cccn2c(/C=N/OCc3cn(Cc4ccc([N+](=O)[O-])cc4)nn3)c(-c3ccc(F)cc3)nc12 | 100 | inactive | 100 | 40 | inactive | inactive | – | – | – | – | – |
| Cc1ccc(-c2nc3c(C)cccn3c2/C=N/OCc2cn(Cc3ccc([N+](=O)[O-])cc3)nn2)cc1 | – | – | – | 20 | – | – | 40 | 20 | Non-toxic | 40 | Non-toxic |
| Cc1ccc(-c2nc3ccc(Br)cn3c2/C=N/OCc2cn(Cc3ccc([N+](=O)[O-])cc3)nn2)cc1 | – | – | – | 20 | – | – | 40 | 20 | Non-toxic | 100 | Non-toxic |
| C#CCO/N=C/c1c(-c2ccc(C)cc2)nc2c(C)cccn12 | – | – | – | 20 | – | – | 20 | 20 | Non-toxic | 40 | Non-toxic |
| Cc1cccn2c(/C=N/OCc3cn(Cc4ccc(C#N)cc4)nn3)c(-c3ccc(F)cc3)nc12 | 100 | inactive | 100 | 40 | inactive | inactive | – | – | – | – | – |
